# The list is not random: actives were taken first. Their share in the collection is about 12%.
# MT stabilize HCS: microtubule stabilization, imaging screen; HeLa tubulin immunostaining HCS, 24 h; share of cells brighter than vehicle mean+2SD; % tubulin-high responders, % at 10 µM; 200,000 compounds, 0.83% hits;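 active = plate Z-score above 3 for both tubulin-high and condensed-nucleus cell shares, with cell loss under 80%, at 10 µM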;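 also: anti alpha tubulin signal scored within the nucleus-defined area of each cell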
# b-catenin transl: modulators of beta-catenin nuclear translocation. nuclear translocation activity, % at 5 µM. HeLa beta-catenin nuclear translocation, immunofluorescence imaging. 190,000 compounds, 0.3% hits;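 active = nuclear translocation activity above 50% at 5 µM, with a well cell count of 50 or more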;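 also: per-cell ratio of nuclear to cytoplasmic median beta-catenin stain intensity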
#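 Test system: human HeLa cells, endogenous beta-catenin. Times: 24 h compound exposure, 37°C. Measured by: beta-catenin immunofluorescence imaging with DAPI.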
# Lmaj promast: reduces viability of Leishmania major promastigotes; resazurin fluorescence viability; 200,000 compounds, 9% hits; inhibition, % at 10 µM; in the data active = inhibition above about 50%;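 also: promastigotes grown with compound for 44 hours at 28 °C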
# CHOP inhibitor: inhibitors of CHOP induction in ER stress response; CHO-K1 CHOP-promoter luciferase, tunicamycin-induced, 15-18 h; inhibition, % at 10 µM; 220,000 compounds, 3.8% hits; AID 2732;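 active = compounds that reduced the stress-induced luciferase reporter signal by more than about 70% of percent inhibition, limit read from the data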
# Autophagy HCS: modulators of autophagy; calls only at 10 µM (by protocol); AID 463193; MEF GFP-LC3 puncta imaging; test concentration mostly 10 µM; 190,000 compounds, 0.98% hits;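 active = percentage of spot-positive cells more than 3 SD above its plate mean, without a fluorescence outlier flag or 80% toxicity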
# Dynein cargo inh: dynein cargo transport inhibition; 3617.4 mouse cells, GR-EGFP nuclear translocation imaging; test concentration mostly 20 µM; stimulated with dexamethasone, 1 µM; stronger effect = lower value; z-score, hits read low; AID 1381; 220,000 compounds, 0.47% hits;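 active = plate z-score of nuclear minus cytoplasmic receptor signal below a set negative limit, without overly bright fluorescence or cell loss, cut at about -3.5 in these data, passing the limit was not always enough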;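 also: z-score of nuclear minus cytoplasmic ring GR-EGFP intensity difference per well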
#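 Buffer or medium: tetracycline-free induction medium containing charcoal-stripped FBS / Reagent: dexamethasone agonist, 1.0 µM final, for 30 min / Technique: automated 10x imaging of fixed Hoechst-stained cells / Times: induction 48 h, compound 1 h, agonist 30 min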
# Hits are given with their value; i = inactive; nt = not tested or not shown; + = active, no number.
SMILES,MT stabilize HCS,b-catenin transl,Lmaj promast,CHOP inhibitor,Autophagy HCS,Dynein cargo inh
C=CCNc1nc(C(=O)OCC)nc2ccccc12,i,i,i,i,i,i
COC(=O)CCC(=O)NC(=S)Nc1cc(Cl)ccc1Cl,i,i,i,i,i,i
CCCCC(=O)OCC(=O)Nc1cccc(S(=O)(=O)NC2=NCCCCC2)c1,i,i,i,i,i,i
CC(C)N(Cc1nc(-c2ccccc2)no1)C(=O)C(C)(C)C,i,i,i,i,+,i
O=C(NCC(c1cccnc1)N1CCN(c2ccccc2)CC1)C1CCCCC1 (centres undefined),i,nt,74.1,i,i,i
CNS(=O)(=O)c1cnccc1N1CCN(c2cccc(Cl)c2)CC1,i,i,100,i,i,i
COC(=O)c1cc(OC)c(OC)cc1NC(=O)C(C)c1ccc([N+](=O)[O-])cc1 (centres undefined),i,i,i,i,i,i
Cc1[nH]nc2nc3c(c(OC(=O)c4ccccc4)c12)c(=O)n(C)c(=O)n3C,i,nt,i,i,i,i
O=C(C1CCN(c2ccc(N3CCOCC3)nn2)CC1)N1CCN(c2ccc(F)cc2)CC1,i,i,97,nt,i,i
O=C(CSc1nc2ccccc2c(=O)n1-c1ccccc1)NCc1ccc2c(c1)OCO2,i,i,i,i,i,i
CCOC(=O)C1=C(C)NC(=O)NC1c1ccc(-c2ccc(Cl)cc2)o1 (centres undefined),i,i,i,i,i,i
CCOC(=O)C1(Cc2ccccc2Cl)CCN(Cc2csc(C(C)=O)c2)CC1,i,i,90.3,i,i,i
COc1ccc(-c2cc(C(=O)Nc3c(Cl)cc(Cl)cc3Cl)c3ccccc3n2)cc1OC,i,i,i,79,i,i
O=C(NCC(c1cccnc1)N1CCN(c2ccc(F)cc2)CC1)c1cccc(Cl)c1 (centres undefined),i,i,96.5,i,i,i
O=C(C1CC1)N1CCc2sccc2C1c1ccc(Cl)cc1 (centres undefined),nt,i,nt,i,nt,i
Cc1ccc(-c2nc3ccc(Cl)cc3n2OC(C)C(=O)O)cc1 (centres undefined),i,i,i,i,i,i
Cc1cc2nc(SCCOC(=O)Nc3cccc(Cl)c3)nc(C)c2cc1C,i,i,i,i,i,i
N=c1c2c(-c3ccccc3)c(-c3ccccc3)n(Cc3ccco3)c2ncn1CCCn1ccnc1,i,i,100,i,i,i
COc1ccc(/C=C2\SC(=S)N(CCCC(=O)NNC(=O)c3ccccc3O)C2=O)cc1,i,i,i,106,i,i
COC(=O)c1ccc(/C=N/N2CCN(Cc3ccc(C)cc3C)CC2)cc1,i,nt,83.9,i,i,i
CSc1ccccc1C(=O)N1CCc2ccccc2C1,i,i,i,i,+,i
COCCn1nnnc1C(c1ccccc1)N1CCN(c2ccccc2)CC1 (centres undefined),i,i,i,i,i,i
Cc1cccn2c(/C=N/OCc3cccc(F)c3)c(-c3ccc(Cl)cc3)nc12,i,nt,56,i,i,i
CCCCOC(=O)C1=C(C)Nc2nnnn2C1c1ccccc1Cl (centres undefined),i,i,i,83.5,i,i
COc1cc(NC(=S)N2CCN(C)CC2)c(OC)cc1Cl,i,i,i,i,i,i
SMILES,MT stabilize HCS,b-catenin transl,Lmaj promast,CHOP inhibitor,Autophagy HCS,Dynein cargo inh
CCC1COC(c2cccn2Cc2ccccc2Cl)=N1 (centres undefined),i,i,i,i,+,i
CCOc1ccccc1N1CCN(C(=O)c2ccccc2)CC1,i,nt,i,i,i,i
C=CCSc1ncnc2sc(C)c(C)c12,i,nt,54,i,i,i
Nc1nc(-c2ccccc2)c(-c2ccc([N+](=O)[O-])cc2)s1,i,i,i,74.2,i,i
N#Cc1c(NC(=O)CSc2nnnn2C2CCCC2)sc2c1CCCC2,i,i,i,81.7,i,i
Cc1cc2nccc(-c3ccc(Cl)c([N+](=O)[O-])c3)n2n1,i,i,i,i,i,i
COc1cc(NC(=O)CC2NCCNC2=O)cc(OC)c1 (centres undefined),i,i,i,i,i,i
CCCCOC(=O)Nc1nnc(Cc2ccc(Cl)cc2)s1,i,i,i,i,i,i
Cc1c(N=NC2=C(O)CC(C)(C)CC2=O)c(=O)n(-c2ccccc2)n1C,i,i,i,i,i,i
CCOC(=O)c1c(C)c(C(=O)Nc2cc(OC)ccc2OC)c(C)n1CC,25,i,i,nt,i,i
O=C(c1ccc(SCc2ccco2)c([N+](=O)[O-])c1)N1CCOCC1,i,i,i,i,i,i
Cc1ccc(CN(Cc2ccco2)S(=O)(=O)c2ccc(S(=O)(=O)NCC3CCCO3)cc2)cc1 (centres undefined),i,i,i,i,i,i
Cc1cc(N2CCC(C)CC2)nc(-n2nc(C)cc2C)n1,i,i,97,i,i,i
COc1ccc(Nc2ccc3c(c2)=NC2(CCCCC2)[N+]=3[O-])cc1,i,i,101,i,+,i
O=C(NCc1cccnc1)c1ccc(COc2ccc(Cl)cc2)cc1,i,i,i,71,i,i
Nc1nc(Br)c2c(F)cccc2c1-c1ccc(F)cc1,i,nt,i,74,i,i
CCNc1nc(NCC)n2c(SC(C(=O)Nc3cc(C)ccc3OC)c3ccccc3)nnc2n1 (centres undefined),i,i,89,i,i,i
Cc1nn(-c2ccccn2)c2c1C(c1ccccn1)C1=C(CCCC1=O)N2 (centres undefined),i,i,i,i,i,i
O=C(/C=C1\NC2(CCCC2)Cc2ccccc21)C(=O)N/N=C/c1ccccc1O,i,i,99,i,i,i
Cc1ccc(O)c(-c2cc3ccccc3[nH]2)c1,i,i,59,i,i,i
Cc1cc(C)cc(NC2=NC3(CCCCC3)N=C(N)N2)c1,47,i,i,nt,i,i
CN(C)c1ccc(C(=O)Nc2nc3c(s2)CCCC3)cc1,i,i,98,92,nt,i
CC(=O)N1N=C(c2ccco2)CC1c1cccs1 (centres undefined),i,i,i,i,i,i
O=C(c1ccccc1)c1ccc(OCC(O)CN2CCOCC2)cc1 (centres undefined),i,nt,i,nt,i,i
Cc1nc(N2CCN(c3ccccc3)CC2)[nH]c(=O)c1CCC(C)C,i,i,i,i,i,i
O=C(NCC(c1cccnc1)N1CCOCC1)Nc1ccccc1 (centres undefined),i,nt,i,i,i,i
COc1ccc(S(=O)(=O)NCc2ccco2)cc1N(C)S(=O)(=O)c1ccccc1,i,i,60,i,i,i

# Screens deposited in PubChem BioAssay by several laboratories.
